Four compounds from PMC3237191 (FEBS letters, 2011) can be followed below.

Assay [1] addresses T1, DGKε (DGKε-His6) (Homo sapiens, UniProt P52429).
T1 sequence (P52429 1-567): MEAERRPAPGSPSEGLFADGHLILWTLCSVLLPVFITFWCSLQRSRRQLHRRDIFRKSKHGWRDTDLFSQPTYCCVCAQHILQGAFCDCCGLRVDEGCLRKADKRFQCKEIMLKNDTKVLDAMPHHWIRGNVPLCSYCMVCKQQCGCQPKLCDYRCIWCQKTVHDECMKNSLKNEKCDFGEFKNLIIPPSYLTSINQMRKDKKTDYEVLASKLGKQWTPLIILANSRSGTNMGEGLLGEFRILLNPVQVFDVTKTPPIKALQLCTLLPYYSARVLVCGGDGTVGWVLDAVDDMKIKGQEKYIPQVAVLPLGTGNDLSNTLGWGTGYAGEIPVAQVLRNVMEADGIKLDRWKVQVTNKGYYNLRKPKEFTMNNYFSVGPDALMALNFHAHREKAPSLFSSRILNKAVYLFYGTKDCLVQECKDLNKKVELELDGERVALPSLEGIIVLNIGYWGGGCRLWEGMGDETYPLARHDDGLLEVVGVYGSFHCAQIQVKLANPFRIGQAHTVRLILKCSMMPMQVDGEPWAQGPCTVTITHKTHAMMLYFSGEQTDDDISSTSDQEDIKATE
Briefly: Triton X-100/DOPC mixed micelle assay with [γ-32P]-ATP. The following applies: 0.1 mM ATP; 15 mM Triton X-100; 22.5 mol% DOPC; lysate. The assay is classed as biochemical. Summed up: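 Enzyme is the 100,000 g supernatant (30 min, 4 °C) of baculovirus-infected Sf21 cells expressing human DGKε-His6. Cells were lysed 10 min on ice in 1% NP-40, 20 mM Tris-HCl pH 7.5, 150 mM NaCl, 1 mM EDTA, phosphatase and protease inhibitors, then sonicated 5 min. DAG substrate was dried with DOPC into lipid films for the micelles, and DAG level was varied. Run in triplicate. Vmax and Km come from nonlinear regression of v0 versus [S] and from Hanes plots.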

Assay [2] concerns the target T1, DGKε (DGKε-His6). Kind of assay: Triton X-100/DOPC mixed micelle assay with [γ-32P]-ATP, nonlinear regression. The assay is classed as biochemical. Particulars: competitive; substrate 18:0/20:4-DAG; 0.1 mM ATP; 15 mM Triton X-100; lysate. Summed up: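 DGKε-His6 was taken from the high-speed supernatant of NP-40-lysed, sonicated Sf21 cells infected with baculovirus. It phosphorylated 18:0/20:4-DAG or 20:4/20:4-DAG in Triton X-100/DOPC mixed micelles with [γ-32P]-ATP, with a phosphatidic acid species added as inhibitor. PA stock levels were set from measured phosphate content. Ki was fitted by nonlinear regression to a competitive inhibition model.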

In the case of `CCCCC/C=C\C/C=C\C/C=C\C/C=C\CCCC(=O)O[C@@H](CO)COC(=O)CCCCCCCCCCCCCCCCC` [18:0/20:4-DAG, 1-stearoyl-2-arachidonoyl-DAG], the “Km (mol%)” value in assay [1] was found to be 2.0 ± 0.7 mol%.

For the compound `CCCCC/C=C\C/C=C\CCCCCCCC(=O)OC[C@H](CO)OC(=O)CCCCCCC/C=C\C/C=C\CCCCC` [18:2/18:2-DAG], the “Km (mol%)” value in assay [1] was 3.5 ± 0.4 mol%.

In the case of `CCCCC/C=C\C/C=C\C/C=C\C/C=C\CCCC(=O)OC[C@H](CO)OC(=O)CCC/C=C\C/C=C\C/C=C\C/C=C\CCCCC` [20:4/20:4-DAG, 1,2-diarachidonoyl-DAG], the “Km (mol%)” value in assay [1] is reported as 2.0 ± 0.7 mol%.

With `CCCCC/C=C\C/C=C\C/C=C\C/C=C\CCCC(=O)OC[C@H](COP(=O)(O)O)OC(=O)CCC/C=C\C/C=C\C/C=C\C/C=C\CCCCC` [20:4/20:4-PA], in assay [2], the “Ki, mol%” value was determined as 4.4 ± 1.0 mol%.
